From ChEMBL document CHEMBL3297654, “Synthesis, antimicrobial and cytotoxic activities, and structure-activity relationships of gypsogenin derivatives against human cancer cells” (Eur J Med Chem, 2014)
Values belong to the compound of their own block, whether it stands above or below them. Activity calls are given as the source filed them. The calls are words filed in the database; no cut-off is given here.

Columns and labels:
Micrococcus luteus [1] = test: Antimicrobial activity against Micrococcus luteus ATCC 9341 assessed as zone of inhibition at 30 mg for 24 hrs at 30 degC by disk diffusion test; format: functional; conditions: ATCC 9341, 24 h, read-out: DIZ
Bacillus subtilis [2] = test: Antimicrobial activity against Bacillus subtilis ATCC 6633 for 24 hrs by microdillution method; format: functional
In short: (§1)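 Broth microdilution. Compound is dissolved in DMSO (2 mg/mL) and diluted in Mueller Hinton broth as two-fold serial dilutions from 256 to 0.125 µg/mL. Bacteria are pre-grown in nutrient broth at 30 °C, and the final inoculum is about 10^6 cfu/mL. Tests are incubated 37 °C for 24 h. MIC is the lowest concentration giving complete inhibition. Streptomycin is the positive control.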

Candida tropicalis = test: Antimicrobial activity against Candida tropicalis assessed as zone of inhibition at 30 uL for 24 hrs at 30 degC by disk diffusion test; format: functional, organism-based
In short: (§2)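 Agar well diffusion on Mueller Hinton agar seeded with 0.1 mL broth culture (18–24 h), adjusted to 0.5 McFarland (about 1×10^8 bacteria or 1×10^6 yeast cells/mL). A 6 mm well is filled with 30 µL of compound from a fresh 1000 µg/mL DMSO stock. Plates are held at 30 °C for 24 h and inhibition zone diameter is read in mm.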

[3] = test system: Staphylococcus epidermidis; test: Antimicrobial activity against Staphylococcus epidermidis ATCC 12228 assessed as zone of inhibition at 30 uL for 24 hrs at 37 degC by disk diffusion test; format: functional, organism-based
In short: (§3)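 Compound (30 µL of a fresh 1000 µg/mL DMSO stock) goes into a 6 mm well cut in Mueller Hinton agar inoculated with 0.1 mL broth culture adjusted to 0.5 McFarland (about 1×10^8 cells/mL). Plates are incubated 24 h at 37 °C, then zone of inhibition diameter is measured in mm.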

Enterococcus faecalis = test: Antimicrobial activity against Enterococcus faecalis ATCC 29212 assessed as zone of inhibition at 30 uL for 24 hrs at 37 degC by disk diffusion test; format: functional, organism-based; in short: as §3
MCF7 [4] = test: Antiproliferative activity against human MCF7 cells after 24 and 72 hrs by MTT assay; format: functional, cell-based
In short: (§4)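 ATCC human cell lines are kept in RPMI, DMEM or McCoy's 5A with 10–15% heat-inactivated FCS at 37 °C and 5% CO2. They are seeded at 1×10^4–1×10^5 cells/mL in 48-well plates and exposed to 0.5, 10, 20 or 40 µM. Viability is read by MTT (590 nm) at 24 and 72 h. Growth is expressed relative to untreated cells and IC50 is fitted, in triplicate.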

Cyberlindnera jadinii = test: Antimicrobial activity against Candida utilis ATCC 9950 assessed as zone of inhibition at 30 uL for 24 hrs at 30 degC by disk diffusion test; format: functional, organism-based; in short: as §2
Caco-2 [5] = test: Induction of necrosis in human Caco2 cells at 20 uM after 48 hrs by Hoechst 33258/propidium iodide staining based phase contrast microscopic analysis; format: functional
In short: (§5)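 Cells in 48-well plates treated with 0.5, 10, 20 or 40 µM for 24 and 48 h. Values are read at 48 h, 20 µM for test agents and 0.5 µM for controls. Staining is Hoechst 33258/propidium iodide double staining with fluorescence microscopy. Blue nuclei are viable or early-to-mid apoptotic, and pink nuclei are late apoptotic or necrotic. Apoptosis and necrosis are scored from chromatin condensation as % of cells. Cells are grown at 37 °C in 5% CO2 in RPMI, DMEM or McCoy's 5A with 10–15% heat-inactivated FCS.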

MCF7 [6] = test: Induction of necrosis in human MCF7 cells at 20 uM after 48 hrs by Hoechst 33258/propidium iodide staining based phase contrast microscopic analysis; format: functional; in short: as §5
HL-60 [7] = test: Induction of necrosis in human HL60 cells at 20 uM after 48 hrs by Hoechst 33258/propidium iodide staining based phase contrast microscopic analysis; format: functional; in short: as §5
SAOS-2 [8] = test: Induction of apoptosis in human Saos2 cells at 20 uM after 48 hrs by Hoechst 33258/propidium iodide staining based phase contrast microscopic analysis; format: functional; in short: as §5
HL-60 [9] = test: Antiproliferative activity against human HL60 cells after 24 and 72 hrs by MTT assay; format: functional, cell-based; in short: as §4
Caco-2 [10] = test: Antiproliferative activity against human Caco2 cells after 24 and 72 hrs by MTT assay; format: functional, cell-based; in short: as §4
HT-29 [11] = test: Induction of apoptosis in human HT-29 cells at 20 uM after 48 hrs by Hoechst 33258/propidium iodide staining based phase contrast microscopic analysis; format: functional; in short: as §5
SAOS-2 [12] = test: Induction of necrosis in human Saos2 cells at 20 uM after 48 hrs by Hoechst 33258/propidium iodide staining based […] microscopic analysis; format: functional; in short: as §5
HT-29 [13] = test: Antiproliferative activity against human HT-29 cells after 24 and 72 hrs by MTT assay; format: functional, cell-based; in short: as §4
Bacillus cereus [14] = test: Antimicrobial activity against Bacillus cereus ATCC 11778 for 24 hrs by microdillution method; format: functional; in short: as §1
Escherichia coli = test: Antimicrobial activity against Escherichia coli ATCC 25922 assessed as zone of inhibition at 30 uL for 24 hrs at 37 degC by disk diffusion test; format: functional, organism-based; in short: as §3
Caco-2 [15] = test: Induction of apoptosis in human Caco2 cells at 20 uM after 48 hrs by Hoechst 33258/propidium iodide staining based phase contrast microscopic analysis; format: functional; in short: as §5
Saccharomyces cerevisiae = test: Antimicrobial activity against Saccharomyces cerevisiae ATCC 9763 assessed as zone of inhibition at 30 uL for 24 hrs at 30 degC by disk diffusion test; format: functional, organism-based; in short: as §2
HT-29 [16] = test: Induction of necrosis in human HT-29 cells at 20 uM after 48 hrs by Hoechst 33258/propidium iodide staining based phase contrast microscopic analysis; format: functional; in short: as §5
HeLa [17] = test: Antiproliferative activity against human HeLa cells after 24 and 72 hrs by MTT assay; format: functional, cell-based; in short: as §4
Klebsiella pneumoniae = test: Antimicrobial activity against Klebsiella pneumoniae ATCC 13882 assessed as zone of inhibition at 30 uL for 24 hrs at 37 degC by disk diffusion test; format: functional, organism-based; in short: as §3
[18] = Antiproliferative activity against human Saos2 cells after 24 and 72 hrs by MTT assay; format: functional, cell-based; conditions: SAOS-2; in short: as §4
HeLa [19] = test: Induction of apoptosis in human HeLa cells at 20 uM after 48 hrs by Hoechst 33258/propidium iodide staining based phase contrast microscopic analysis; format: functional; in short: as §5
Micrococcus luteus [20] = test: Antimicrobial activity against Micrococcus luteus ATCC 9341 assessed as zone of inhibition at 30 uL for 24 hrs at 30 degC by disk diffusion test; format: functional, organism-based; in short: as §2
Bacillus thuringiensis [21] = test: Antimicrobial activity against Bacillus thuringiensis for 24 hrs by microdillution method; format: functional; in short: as §1
Bacillus cereus [22] = test: Antimicrobial activity against Bacillus cereus ATCC 11778 assessed as zone of inhibition at 30 uL for 24 hrs at 30 degC by disk diffusion test; format: functional; in short: as §2
Proteus vulgaris = test: Antimicrobial activity against Proteus vulgaris ATCC 33420 assessed as zone of inhibition at 30 uL for 24 hrs at 37 degC by disk diffusion test; format: functional, organism-based; in short: as §3
Nakaseomyces glabratus = test: Antimicrobial activity against Candida glabrata assessed as zone of inhibition at 30 uL for 24 hrs at 30 degC by disk diffusion test; format: functional, organism-based; in short: as §2
Bacillus subtilis [23] = test: Antimicrobial activity against Bacillus subtilis ATCC 6633 assessed as zone of inhibition at 30 uL for 24 hrs at 30 degC by disk diffusion test; format: functional; in short: as §2
Bacillus thuringiensis [24] = test: Antimicrobial activity against Bacillus thuringiensis assessed as zone of inhibition at 30 uL for 24 hrs at 30 degC by disk diffusion test; format: functional; in short: as §2
Pseudomonas aeruginosa = test: Antimicrobial activity against Pseudomonas aeruginosa ATCC 35032 assessed as zone of inhibition at 30 uL for 24 hrs at 37 degC by disk diffusion test; format: functional, organism-based; in short: as §3
MCF7 [25] = test: Induction of apoptosis in human MCF7 cells at 20 uM after 48 hrs by Hoechst 33258/propidium iodide staining based phase contrast microscopic analysis; format: functional; in short: as §5
HeLa [26] = test: Induction of necrosis in human HeLa cells at 20 uM after 48 hrs by Hoechst 33258/propidium iodide staining based phase contrast microscopic analysis; format: functional; in short: as §5
HL-60 [27] = test: Induction of apoptosis in human HL60 cells at 20 uM after 48 hrs by Hoechst 33258/propidium iodide staining based phase contrast microscopic analysis; format: functional; in short: as §5
Staphylococcus aureus = test: Antimicrobial activity against Staphylococcus aureus ATCC 25923 assessed as zone of inhibition at 30 uL for 24 hrs at 37 degC by disk diffusion test; format: functional, organism-based; in short: as §3
Salmonella typhimurium = test: Antimicrobial activity against Salmonella typhimurium ATCC 14028 assessed as zone of inhibition at 30 uL for 24 hrs at 37 degC by disk diffusion test; format: functional, organism-based; conditions: Salmonella enterica subsp. enterica serovar Typhimurium; in short: as §3
Candida albicans = test: Antimicrobial activity against Candida albicans ATCC 10231 assessed as zone of inhibition at 30 uL for 24 hrs at 30 degC by disk diffusion test; format: functional, organism-based; in short: as §2

SMILES: CN(C)[C@@H]1C(O)=C(C(N)=O)C(=O)[C@@]2(O)C(O)=C3C(=O)c4c(O)cccc4[C@@](C)(O)[C@H]3C[C@@H]12 [TETRACYCLINE]
zone of inhibition at 30000 µg/disc (Micrococcus luteus [1]): 26 mm

MIC (Bacillus subtilis [2]): inactive | IC50 (MCF7 [4]): 6.67 µM | IC50 (HL-60 [9]): 10.6 µM | IC50 (Caco-2 [10]): 16.1 µM | IC50 (HT-29 [13]): 8.01 µM | MIC (Bacillus cereus [14]): inactive | IC50 (HeLa [17]): 28.9 µM | MIC (Bacillus thuringiensis [21]): inactive
SMILES: CC1(C)CC[C@]2(C(=O)OCc3ccccc3)CC[C@]3(C)C(=CC[C@@H]4[C@@]5(C)CC[C@H](O)[C@@](C)(/C=N/O)[C@@H]5CC[C@]43C)[C@@H]2C1
diameter of the inhibition zone (DIZ) (Candida tropicalis): inactive | diameter of the inhibition zone (DIZ) [3]: inactive | diameter of the inhibition zone (DIZ) (Enterococcus faecalis): inactive | diameter of the inhibition zone (DIZ) (Cyberlindnera jadinii): inactive | Activity (Caco-2 [5]): 32% | Activity (MCF7 [6]): 54% | Activity (HL-60 [7]): 41% | Activity (SAOS-2 [8]): 9% | Activity (HT-29 [11]): 12% | Activity (SAOS-2 [12]): 23% | diameter of the inhibition zone (DIZ) (Escherichia coli): inactive | Activity (Caco-2 [15]): 11% | diameter of the inhibition zone (DIZ) (Saccharomyces cerevisiae): inactive | Activity (HT-29 [16]): 29% | diameter of the inhibition zone (DIZ) (Klebsiella pneumoniae): inactive | IC50 [18]: 10.3 µM | Activity (HeLa [19]): 11% | diameter of the inhibition zone (DIZ) (Micrococcus luteus [20]): inactive | diameter of the inhibition zone (DIZ) (Bacillus cereus [22]): inactive | diameter of the inhibition zone (DIZ) (Proteus vulgaris): inactive | diameter of the inhibition zone (DIZ) (Nakaseomyces glabratus): inactive | diameter of the inhibition zone (DIZ) (Bacillus subtilis [23]): inactive | diameter of the inhibition zone (DIZ) (Bacillus thuringiensis [24]): inactive | diameter of the inhibition zone (DIZ) (Pseudomonas aeruginosa): inactive | Activity (MCF7 [25]): 12% | Activity (HeLa [26]): 32% | Activity (HL-60 [27]): 8% | diameter of the inhibition zone (DIZ) (Staphylococcus aureus): inactive | diameter of the inhibition zone (DIZ) (Salmonella typhimurium): inactive | diameter of the inhibition zone (DIZ) (Candida albicans): inactive
